Source: PubChem
Shown are actives, neighbours in structure and some others; about 1.9% of the full set was active somewhere.
sPLA2-III inh: Blocks human group III sPLA2 activity; AID 743126; QFRET BODIPY PC-A2 liposome hydrolysis, fluorescence; Q9NZ20; actives 0.56% (n = 370,000); inhibition, % at 12.2 µM;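 active = inhibition above mean plus 3 SD of compounds lying within the high and low control bounds, cut at about 19% in these data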
proCasp7 act: activates human procaspase-7, counter-screen for procaspase-3 activators; P55210; recombinant procaspase-7, Ac-DEVD-pNA absorbance 405 nm; D23A/D198A/D206A triple mutant, cannot self-cleave; scale: DMSO 0, 5 µM enzyme 100; activation, % at 8.5 µM; actives 0.093% (n = 330,000); AID 463210;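 active = percent activation above the screen-wide mean plus 3 SD, cut at about 25% in these data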
Target sequence (P55210 whole entry D23A/D198A/D206A): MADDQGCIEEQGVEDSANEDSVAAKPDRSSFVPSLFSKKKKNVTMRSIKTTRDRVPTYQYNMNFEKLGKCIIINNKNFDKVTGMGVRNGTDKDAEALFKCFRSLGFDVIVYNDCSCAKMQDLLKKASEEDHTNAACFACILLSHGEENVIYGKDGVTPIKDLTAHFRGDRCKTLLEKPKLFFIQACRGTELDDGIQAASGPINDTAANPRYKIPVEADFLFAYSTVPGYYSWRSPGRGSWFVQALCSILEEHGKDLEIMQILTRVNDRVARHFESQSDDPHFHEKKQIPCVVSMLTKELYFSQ
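Assay system: Uncleavable procaspase-7 mutant enzyme | Input: 2 µM procaspase-7 mutant as dispensed | Timing: 1 h compound preincubation, 2 h substrate cleavage, 25 °C | Repeats: One well per compound | Control set: DMSO wells as 0%, DMSO with 5 µM added PC-7 as 100% | Technique: Epi-absorbance of released pNA at 405 nm, two timepoints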
PLCg1 inh: inhibitors of human phospholipase C gamma1 | P19174 | purified PLC-gamma1, fluorogenic substrate, fluorescence | inhibition, % at 12.2 µM | actives 0.84% (n = 370,000); in the data active = inhibition above about 9.5%
Arrestin-AP2 inh: human beta-arrestin and AP2 interaction inhibition. actives 0.31% (n = 340,000). FITC-arrestin peptide / GST-AP2 beads, flow cytometry; AP2 beta2 appendage carries R879A mutation. inhibition, % at 10 µM;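 active = inhibition above a set limit, near 3 SD of compounds lacking own fluorescence, cut at about 54% in these data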
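Material – GST-tagged AP2 beta2-adaptin appendage (R879A) on 4 µm glutathione beads · Probe or stimulus – fluorescein-tagged arrestin peptide at 50 nM final · Timing – 12 min plus 1 h, RT · Detection – bead flow cytometry, FITC channel · Read-out basis – inhibition as reduced fluorescein signal on beads, percent · Medium – PBS plus Tween 20 (0.05%) and BSA (0.1%)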
procasp3 activ: activates human procaspase-3. P42574. recombinant procaspase-3 D3A, Ac-DEVD-pNA absorbance 405 nm. activation, % at 8.5 µM. actives 0.11% (n = 330,000);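 active = activation above the mean of all tested compounds plus 3 SD, cut at about 21% in these data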
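System: Procaspase-3 D3A mutant. Medium: Zinc-free 300 mM NaCl, 50 mM HEPES, 0.01% Triton X-100. Schedule: 1 h preincubation plus 2 h reaction at 25 °C. Measured by: 405 nm absorbance of p-nitroaniline, reads at 0 and 120 min. Read-out: percent activation relative to control range.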
PLC-beta3 inh: PLC-beta3 (human) inhibition, primary screen | Q01970 | AID 720704 | actives 0.18% (n = 370,000) | Purified PLC-beta3, fluorogenic substrate, fluorescence | inhibition, % at 12.2 µM
PLCg1 ctr: inhibits human PLC-gamma1 in PLC-beta3 counter-screen. actives 3.1% (n = 3,300). shares compounds with PLCg1 inh. inhibition, % at 12.3 µM. purified PLC-gamma1, fluorogenic substrate, fluorescence; in the data active = inhibition above about 9.5%
PLCbeta3 conf: confirmation of human PLC-beta3 inhibitors. shares compounds with PLCg1 inh. purified PLC-beta3, fluorogenic substrate fluorescence. inhibition, % at 12.3 µM. actives 1% (n = 3,300)
Of the large screens only hits and unclear results are named; the others gave an inactive call (follow-up assays come after a bar, where shown). Rule as the data show it, unless noted: active = inhibition above about 11%; inactive = the rest.

Cc1ccc(-c2cc(C(=O)N/N=C/c3cccnc3)n[nH]2)o1	none
COC(=O)[C@@]12C[C@@H](CC(=O)N3CCCCC3)C(=O)N(Cc3ccco3)C1=CCC(C)(C)C2	none (no result: proCasp7 act, Arrestin-AP2 inh, procasp3 activ)
CCOc1ccc(S(=O)(=O)N2CCN(C)CC2)cc1NC(=O)c1ccccc1F	none
Cc1ccc(C(=O)Cc2nc3ccccc3[nH]2)cc1	none
CCCC(=O)Nc1c(-c2ccccc2Cl)c(=O)c2ccccc2n1C	PLCg1 inh 13 | PLCg1 ctr inactive | PLCbeta3 conf inactive
CC(=O)Nc1c(-c2ccccc2Cl)c(=O)c2ccccc2n1C	none
CCNC(=O)COc1ccc(/C=N/NC(=O)c2cccnc2)cc1OC	none
CC(C)N1CCN(c2ccc(OCC3COC(Cn4cncn4)(c4ccc(Cl)cc4Cl)O3)cc2)CC1 (stereo not drawn)	PLCg1 inh 9.8 (no result: proCasp7 act, procasp3 activ) | PLCg1 ctr inactive | PLCbeta3 conf inactive
CN1C(=O)C(O)(CC(=O)/C=C/c2ccco2)c2ccccc21 (stereo not drawn)	PLC-beta3 inh 13.7 | PLCg1 ctr inactive | PLCbeta3 conf inactive
Clc1nc(Cl)nc(N(c2ccccc2)c2ccccc2)n1	PLCg1 inh 9.6 | PLCg1 ctr inactive | PLCbeta3 conf inactive
Cc1ccc(NC(=S)NC(=O)C2CCCCC2)c(Br)c1	PLCg1 inh 16, PLC-beta3 inh 15 | PLCg1 ctr inactive | PLCbeta3 conf inactive
CCCC(O)(c1ccc(OC)cc1)C(CN1CCOCC1)c1ccc(Cl)cc1 (stereo not drawn)	PLCg1 inh 11 | PLCg1 ctr inactive | PLCbeta3 conf inactive
Cc1ccc(NC(=O)COC(=O)c2cc(-c3cccs3)nn2-c2ccccc2)cc1[N+](=O)[O-]	PLCg1 inh 11 | PLCg1 ctr inactive | PLCbeta3 conf inactive
CCn1cc(C(=O)N2CCc3ccccc32)c(=O)c2cc(S(=O)(=O)N(C)C3CCCCC3)ccc21	PLCg1 inh 10 | PLCg1 ctr inactive | PLCbeta3 conf inactive
COc1ccc(-c2ccc(C)cc2)cc1[C@H]1[C@H]2C=CC[C@@H](C)[C@@H]2C(=O)N1Cc1ccccc1	PLC-beta3 inh 11 | PLCg1 ctr inactive | PLCbeta3 conf inactive
COc1ccc(C2CC(=O)C(c3ccccc3)=CN2Cc2ccccc2)cc1 (stereo not drawn)	none (no result: proCasp7 act, Arrestin-AP2 inh, procasp3 activ)
Cc1ccccc1N1CC(=O)N(c2ccccc2C)CC1=O	none
O=C(Cc1cccs1)NCc1ccccc1Br	PLCg1 inh 12 | PLCg1 ctr inactive | PLCbeta3 conf inactive
CCCCn1c(N)c(N(CCOC)C(=O)CCS(=O)(=O)c2ccc(C)cc2)c(=O)[nH]c1=O	none (no result: proCasp7 act, Arrestin-AP2 inh, procasp3 activ)
COC(=O)C(NC(=O)c1ccc(F)cc1)(Nc1nc(C)cs1)C(F)(F)F (stereo not drawn)	none
CCOC(=O)Cn1nnc(-c2ccccc2)n1	PLC-beta3 inh 13.6 | PLCg1 ctr inactive | PLCbeta3 conf inactive
COc1ccccc1CCNC(=O)C1CCC(=O)N(Cc2cccc(F)c2)C1 (stereo not drawn)	none (no result: proCasp7 act, procasp3 activ)
O=C1C=C(NCCc2cc(Br)c(O)c(Br)c2)C(=O)c2ncccc21	PLCg1 inh 12 (no result: proCasp7 act, procasp3 activ) | PLCg1 ctr inactive | PLCbeta3 conf inactive
Cc1ccc(OCCCCNC(C)c2ccccc2)c(C)c1 (stereo not drawn)	PLCg1 inh 13.5 | PLCg1 ctr inactive | PLCbeta3 conf inactive
CC(C)CCNC(=O)C(c1ccncc1)N(C(=O)Cn1nnc(-c2ccc(F)cc2)n1)c1ccccc1F (stereo not drawn)	PLCg1 inh 10.1 | PLCg1 ctr inactive | PLCbeta3 conf inactive
COC(=O)[C@H](C(C)C)N(CCCc1cn(CC2CCCCC2)nn1)S(=O)(=O)c1ccc(F)cc1Br	none (no result: proCasp7 act, Arrestin-AP2 inh, procasp3 activ)
